Data reported in the EternaBench riboswitch data.

System: MS2 coat protein
Test: apparent Kd, MS2 coat protein; higher = weaker binding; RNA-MaP array; FMN 200 µM where present
In short: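 Stalled E. coli RNA polymerase produced the designs on Illumina sequencing-chip clusters. SNAP-549-labelled MS2 coat protein was added from 0.7 or 1.5 nM, doubling to 3 µM, without and then with constant ligand, in 100 mM Tris-HCl pH 7.5, 80 mM KCl, 4 mM MgCl2, BSA, DTT, yeast tRNA and Tween-20. The apparent Kd is the median of filtered per-cluster fits of green signal normalised to red-channel RNA signal and control-cluster median Fmax.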

[1] = designed as: OFF switch for flavin mononucleotide, no ligand
[2] = ligand present: flavin mononucleotide, designed as: OFF switch for flavin mononucleotide
[3] = designed as: ON switch for flavin mononucleotide, no ligand
[4] = ligand present: flavin mononucleotide, designed as: ON switch for flavin mononucleotide

| Sequence | apparent Kd [1] [nM] | apparent Kd [2] [nM] | apparent Kd [3] [nM] | apparent Kd [4] [nM] |
| --- | --- | --- | --- | --- |
| AAAUUUAACGAAGGAUAUGGUUACAUGAGGAUCACCCAUGUAAUGGCUGUGAUAUUGAUUAAGUUCCAGAAGGUCGUAUACAUA | 52.4 | 192 |  |  |
| ACGCGAUGGGAGAAGGUACUUUAAGAAUUUUUCACAUGAGGAUCACCCAUGUAAGGAUAUCCCAUCGUUAAAUAUUAUACAGCA | 5.07 | 4.82 |  |  |
| CUCAUGUGAGGAUAUGUGAUCAACCUUCUGUAUAGAUGAUGACAGAAGGCACAUGAGGAUCACCCAUGUAGAUC | 68.9 | 57.1 |  |  |
| UGCGGAAGAGGAUAUACGUAGAACUAGGUUCAUGUAAAACUACAUGAGGAUCACCCAUGUAGAAGGCUUUCGCU | 15.9 | 20.4 |  |  |
| AUACCUUAUGAGAAGGCGGUCAUGAAACAUGAUCGAGGAUAUCAUGUAAACAUGAGGAUCACCCAUGUAUGGGUAUUAUGGUAA |  |  | 44.8 | 10.2 |
| AUUUGAAUCGUAGGAUAUCGCUUAAAUUUACCACGAGAAGGACGAACAUGAGGAUCACCCAUGUAUCAUGGUGUAGAUAAUUUG | 68.2 | 249 |  |  |
| ACCUUCAAAGGAUAUGCGACUGGACGCCUUGCCAUGUAUAGACAUGAGGAUCACCCAUGUAGAAGGUUGGAGGA | 30.7 | 47.7 |  |  |
| AACAGCUCGUCAGGAUAUAUUUUCCUUUUAUGUAUUUAUGUACAUGAGGAUCACCCAUGUUGAUAGUAGAAGGGACGAGCUGAA | 13.8 | 34.4 |  |  |
| AGUAUGCACGCAGGAUAUACAUGAGGAUCACCCAUGUGGAACAGUGUAGUACUAGUUGAUCCUCAGUAGAAGGGCGGUCGAAUA | 44.2 | 56.6 |  |  |
| GUCUCACAUGAGGAUCACCCAUGUGAGGAUAUGGAUUCGCUGGCCGUAGCCAGUGGAUCCAGAAGGCGCAUGAU | 20.5 | 22 |  |  |
| AACAGCUCGUCAGGAUAUAUAUACUUAUAUUGUAUUUAUGUACAUGAGGAUCACCCAUGUUGUUAGUAGAAGGGACGAGCUGAA | 7.61 | 7.16 |  |  |
| CGCUACAGCCAGAAGGACAUGAGGAUCACCCAUGUAGGAUAUGGGAGACGCAGUCCCGUGUAGAGAAACUACGCUACUGUAGCG |  |  | 430 | 183 |
| UGGUACUAGGGAGGAUAUGGGAAGAUACAUGAGGAUCACCCAUGUUUAAGAAUGCCGAGAGGCAACUAGAAGGCCCUAGUACCG |  |  | 475 | 21.9 |
| UGUCGGAGCAGAGGAUAUACAUGAGGAUCACCCAUGUAAUAGGAUGAAGCCUGGAAACAGGCAAUGUAGAAGGCUGCUCCGACA | 57.9 | 670 |  |  |
| CAGCUGAAUGUGAGGAUAUUACGAGCUUCGGCUCGUGAGAAGGCACAUGAGGAUCACCCAUGUCUCAACAGCUG | 38.5 | 540 |  |  |
| UGUUGUAUUACAGGAUAUCUAGUAUUUUUAUGUAGAGAAGGGUAUUCACAUGAGGAUCACCCAUGUAUAUACGAGGAAGUUGUG |  |  | 39.7 | 43.2 |
| GUGUACAGAGGAUAUACAGGAGCAUGGAAACAUGCAACCUCACAUGAGGAUCACCCAUGUAGAAGGCUGUACAC | 154 | 81.3 |  |  |
| AGAUGACGAUGUUAUCUUCGUCGGACAUGAGGAUCACCCAUGUAGGAUAUGCUACUCAAAGAGUAGCAGAAGGACAUGUGUCUU | 37.4 | 245 |  |  |
| GGAUAGGACAGAGGAUAUACGUGCUAGAGAUACUAGCUAAAUUUCCUCACAUGAGGAUCACCCAUGUAGAAGGCUGUCCUAUCG | 15 | 412 |  |  |
| CCUAUGUGAGGAUAUCACUGGUCUUCUCACUGGAUGAUUAGUGAGAAGGCACAUGAGGAUCACCCAUGUCGGUG | 656 | 451 |  |  |
| AUCAGCUCGUCAGGAUAUACGUCACUGCGUCAGCAGUGUGGUAAGAUCACAUGAGGAUCACCCAUGUAGAAGGGACGAGCUGCU | 14 | 264 |  |  |
